Measured values published in ChEMBL document CHEMBL1128301, “Cephalosporin derivatives of doxorubicin as prodrugs for activation by monoclonal antibody-beta-lactamase conjugates” (J Med Chem, 1995).

Assays:
[1] = biological target: Beta-lactamase TEM (Escherichia coli) (UniProt P62593); assay: The kinetic constant(kcat) value as spectrophotometrically by using Escherichia coli TEM-1 beta-lactamase (ECbL) enzyme as catalyst
Outline: (§1)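 Spectrophotometric hydrolysis at 23 °C in PBS with 12.5 μg/mL BSA. EClbL was used at 0.1 μg/mL; BCbL and ECbL at 1.0 μg/mL. […] Initial velocities were linear over 1 min.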

[2] = biological target: T1, Metallo-beta-lactamase type 2 (Bacillus cereus) (UniProt P14488); assay: The kinetic constant(kcat) value as spectrophotometrically by using Bacillus cereus beta-lactamase (BCbL) enzyme as catalyst; outline: as §1
T1 sequence (whole entry): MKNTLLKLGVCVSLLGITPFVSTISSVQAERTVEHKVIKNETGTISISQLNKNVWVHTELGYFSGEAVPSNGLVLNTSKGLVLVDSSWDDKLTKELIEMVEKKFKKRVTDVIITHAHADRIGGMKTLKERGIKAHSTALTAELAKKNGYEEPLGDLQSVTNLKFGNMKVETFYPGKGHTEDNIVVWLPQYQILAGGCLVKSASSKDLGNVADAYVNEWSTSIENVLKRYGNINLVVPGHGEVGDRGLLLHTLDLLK

[3] = biological target: Beta-lactamase (Enterobacter cloacae) (UniProt P05364); assay: The kinetic constant(kcat) value as spectrophotometrically by using Enterobacter cloacae P99 beta-lactamase (ECIbL) enzyme as catalyst; outline: as §1
Sequence of Beta-lactamase (Enterobacter cloacae) (P05364 21-381 limits assumed): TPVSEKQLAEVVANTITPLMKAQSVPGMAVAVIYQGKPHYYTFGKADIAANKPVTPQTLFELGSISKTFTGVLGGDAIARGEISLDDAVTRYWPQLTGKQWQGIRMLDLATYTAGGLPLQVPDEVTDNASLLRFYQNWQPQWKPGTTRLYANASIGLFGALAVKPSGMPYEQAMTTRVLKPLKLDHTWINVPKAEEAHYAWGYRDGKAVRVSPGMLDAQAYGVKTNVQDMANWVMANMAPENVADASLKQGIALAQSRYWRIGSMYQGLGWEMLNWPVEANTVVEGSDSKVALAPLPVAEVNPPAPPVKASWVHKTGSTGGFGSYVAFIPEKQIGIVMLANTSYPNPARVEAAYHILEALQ

Sequence of Beta-lactamase TEM (Escherichia coli) (P62593 whole entry): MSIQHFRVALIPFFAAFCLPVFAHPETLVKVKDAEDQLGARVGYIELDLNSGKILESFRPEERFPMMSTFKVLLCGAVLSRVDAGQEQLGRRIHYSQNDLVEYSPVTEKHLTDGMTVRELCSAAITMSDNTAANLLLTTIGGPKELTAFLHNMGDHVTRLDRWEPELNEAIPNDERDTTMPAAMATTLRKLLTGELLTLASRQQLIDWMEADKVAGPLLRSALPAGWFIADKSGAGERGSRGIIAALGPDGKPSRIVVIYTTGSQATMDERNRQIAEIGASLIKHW

## COc1cccc2c1C(=O)c1c(O)c3c(c(O)c1C2=O)C[C@@](O)(C(=O)CO)C[C@@H]3OC1CC(NC(=O)OCC2=C(C(=O)O)N3C(=O)[C@@H](NC(=O)CCCC(=O)O)[C@H]3SC2)C(O)C(C)O1 (stereo partly drawn)
[1]
  k cat: 2.8 s⁻¹
[2]
  k cat: 6.6 s⁻¹
[3]
  k cat: 210 s⁻¹
